According to ChEMBL document CHEMBL2146441, “2,6-Disubstituted imidazo[2,1-b][1,3,4]thiadiazoles: search for anticancer agents” (2012):

How the values were obtained:
Assay type in all cases: functional
SF-295 [1] = experiment: Cytotoxicity against human SF295 cells assessed as cell growth at 10^-5 M after 48 hrs by SRB assay; conditions: SF-295, 48 h, read-out: Activity
SN12C [2] = experiment: Cytotoxicity against human SN12C cells assessed as cell growth at 10^-5 M after 48 hrs by SRB assay; conditions: read-out: Activity
SF-295 [3] = experiment: Growth inhibition of human SF295 cells after 48 hrs by SRB assay; conditions: SF-295, 48 h; for CC50: read-out: LC50 (the source's name)
How it was run: (§1)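 Adherent NCI-60 lines grown in RPMI 1640 with 5% FBS, seeded at 5000–40,000 cells/well, and preincubated 24 h at 37 °C, 5% CO2. Compound, stocked in DMSO, given either once at 10^-5 M or at five 10-fold dilutions for 48 h. Cells fixed with cold TCA (final 10%), stained with 0.4% SRB, and read at 515 nm. GI50 taken as 50% reduction in net protein increase versus time-zero and control plates.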

LOX IMVI [4] = experiment: Growth inhibition of human LOXIMVI cells after 48 hrs by SRB assay; how it was run: as §1
SK-MEL-2 = experiment: Growth inhibition of human SK-MEL-2 cells after 48 hrs by SRB assay; conditions: SK-MEL-2, 48 h; for CC50: read-out: LC50 (the source's name); how it was run: as §1
UO-31 [5] = experiment: Growth inhibition of human UO31 cells after 48 hrs by SRB assay; conditions: UO-31, 48 h; how it was run: as §1
BT-549 = experiment: Cytotoxicity against human BT549 cells assessed as cell growth at 10^-5 M after 48 hrs by SRB assay; conditions: BT-549, 48 h, read-out: Activity
How it was run: (§2)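 NCI-60 screen: lines kept in RPMI 1640 with 5% FBS, seeded at 5000–40,000 cells/well by doubling time, preincubated 24 h at 37 °C in 5% CO2. Time-zero plates TCA-fixed at drug addition. DMSO stocks diluted in medium, 48 h exposure. Fixation in cold TCA (final 10% adherent, 16% suspension), 0.4% SRB stain, solubilised in 10 mM Tris base, A515. Percent growth computed against control and time-zero.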

HL-60 = experiment: Cytotoxicity against human HL60 cells assessed as cell growth at 10^-7 M after 48 hrs by SRB assay; conditions: HL-60, 48 h, read-out: Activity
How it was run: (§3)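 NCI-60 five-dose screen. Cells were grown in RPMI 1640 with 5% FBS and seeded at 5000–40,000 cells/well according to doubling time. They were pre-incubated 24 h at 37 °C in 5% CO₂, and time-zero (Tz) plates were TCA-fixed at drug addition. Five 10-fold dilutions of DMSO stock were applied for 48 h. Read-out was SRB staining, 515 nm absorbance, with percent growth calculated versus Tz and untreated control.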

U-251 = experiment: Cytotoxicity against human U251 cells assessed as cell growth at 10^-7 M after 48 hrs by SRB assay; conditions: U-251, 48 h, read-out: Activity
LOX IMVI [6] = experiment: Cytotoxicity against human LOXIMVI cells assessed as cell growth at 10^-7 M after 48 hrs by SRB assay; conditions: read-out: Activity
EKVX = experiment: Cytotoxicity against human EKVX cells assessed as cell growth at 10^-4 M after 48 hrs by SRB assay; conditions: read-out: Activity; how it was run: as §2
HOP-62 [7] = experiment: Cytotoxicity against human HOP62 cells assessed as cell growth at 10^-4 M after 48 hrs by SRB assay; conditions: HOP-62, 48 h, read-out: Activity; how it was run: as §3
NCI-H522 = experiment: Cytotoxicity against human NCI-H522 cells assessed as cell growth at 10^-4 M after 48 hrs by SRB assay; conditions: NCI-H522, 48 h, read-out: Activity
HCT-116 = experiment: Cytotoxicity against human HCT116 cells assessed as cell growth at 10^-4 M after 48 hrs by SRB assay; conditions: HCT-116, 48 h, read-out: Activity; how it was run: as §3
LOX IMVI [8] = experiment: Cytotoxicity against human LOXIMVI cells assessed as cell growth at 10^-4 M after 48 hrs by SRB assay; conditions: read-out: Activity
786-0 [9] = experiment: Cytotoxicity against human 786-0 cells assessed as cell growth at 10^-4 M after 48 hrs by SRB assay; conditions: 786-0, 48 h, read-out: Activity; how it was run: as §2
OVCAR-8 = experiment: Cytotoxicity against human OVCAR8 cells assessed as cell growth at 10^-7 M after 48 hrs by SRB assay; conditions: OVCAR-8, 48 h, read-out: Activity
786-0 [10] = experiment: Cytotoxicity against human 786-0 cells assessed as cell growth at 10^-7 M after 48 hrs by SRB assay; conditions: 786-0, 48 h, read-out: Activity; how it was run: as §2
UO-31 [11] = experiment: Cytotoxicity against human UO31 cells assessed as cell growth at 10^-7 M after 48 hrs by SRB assay; conditions: UO-31, 48 h, read-out: Activity
T47D = experiment: Cytotoxicity against human T47D cells assessed as cell growth at 10^-7 M after 48 hrs by SRB assay; conditions: read-out: Activity
MDA-MB-468 = experiment: Cytotoxicity against human MDA-MB-468 cells assessed as cell growth at 10^-7 M after 48 hrs by SRB assay; conditions: MDA-MB-468, 48 h, read-out: Activity
A498 = experiment: Cytotoxicity against human A498 cells assessed as cell growth at 10^-8 M after 48 hrs by SRB assay; conditions: A498, 48 h, read-out: Activity; how it was run: as §2
ACHN = experiment: Cytotoxicity against human ACHN cells assessed as cell growth at 10^-8 M after 48 hrs by SRB assay; conditions: read-out: Activity; how it was run: as §2
SN12C [12] = experiment: Cytotoxicity against human SN12C cells assessed as cell growth at 10^-8 M after 48 hrs by SRB assay; conditions: read-out: Activity
CCRF-CEM [13] = experiment: Cytotoxicity against human CCRF-CEM cells assessed as cell growth at 10^-6 M after 48 hrs by SRB assay; conditions: read-out: Activity; how it was run: as §2
UACC-62 = experiment: Cytotoxicity against human UACC62 cells assessed as cell growth at 10^-6 M after 48 hrs by SRB assay; conditions: UACC-62, 48 h, read-out: Activity
OVCAR-5 = experiment: Cytotoxicity against human OVCAR5 cells assessed as cell growth at 10^-6 M after 48 hrs by SRB assay; conditions: OVCAR-5, 48 h, read-out: Activity
786-0 [14] = experiment: Cytotoxicity against human 786-0 cells assessed as cell growth at 10^-6 M after 48 hrs by SRB assay; conditions: 786-0, 48 h, read-out: Activity; how it was run: as §2
RXF 393 = experiment: Cytotoxicity against human RXF393 cells assessed as cell growth at 10^-6 M after 48 hrs by SRB assay; conditions: RXF 393, 48 h, read-out: Activity
HOP-62 [15] = experiment: Growth inhibition of human HOP62 cells after 48 hrs by SRB assay; conditions: HOP-62, 48 h; how it was run: as §1
CCRF-CEM [16] = experiment: Cytotoxicity against human CCRF-CEM cells assessed as cell growth at 10^-5 M after 48 hrs by SRB assay; conditions: read-out: Activity; how it was run: as §2
[17] = Cytotoxicity against human […] cells assessed as cell growth at 10^-5 M after 48 hrs by SRB assay; conditions: RPMI8266, 48 h, read-out: Activity

COc1ccc(-c2nn3cc(-c4ccc(O)cc4O)nc3s2)cc1
growth at 10 µM (SF-295 [1]): 3% | growth at 10 µM (SN12C [2]): 7% | GI50 (SF-295 [3]): 2.16 µM | TGI (SF-295 [3]): 15.1 µM | CC50 (SF-295 [3]): > 100 µM | GI50 (LOX IMVI [4]): 2.58 µM | LC50 (lethal concentration, 50% net cell kill) (LOX IMVI [4]): > 100 µM | TGI (LOX IMVI [4]): 31.4 µM | GI50 (SK-MEL-2): 2.85 µM | TGI (SK-MEL-2): 14.2 µM | CC50 (SK-MEL-2): > 100 µM | GI50 (UO-31 [5]): 1.44 µM | LC50 (UO-31 [5]): > 100 µM | TGI (UO-31 [5]): 3.97 µM | growth at 10 µM (BT-549): 12% | growth at 0.1 µM (HL-60): 92% | growth at 0.1 µM (U-251): 92% | growth at 0.1 µM (LOX IMVI [6]): 94% | growth at 100 µM (EKVX): -9% | growth at 100 µM (HOP-62 [7]): -22% | growth at 100 µM (NCI-H522): -23% | growth at 100 µM (HCT-116): -55% | growth at 100 µM (LOX IMVI [8]): -4% | growth at 100 µM (786-0 [9]): -33% | growth at 0.1 µM (OVCAR-8): 98% | growth at 0.1 µM (786-0 [10]): 99% | growth at 0.1 µM (UO-31 [11]): 83% | growth at 0.1 µM (T47D): 89% | growth at 0.1 µM (MDA-MB-468): 78% | growth at 0.01 µM (A498): 82% | growth at 0.01 µM (ACHN): 103% | growth at 0.01 µM (SN12C [12]): 99% | growth at 1 µM (CCRF-CEM [13]): 74% | growth at 1 µM (UACC-62): 81% | growth at 1 µM (OVCAR-5): 84% | growth at 1 µM (786-0 [14]): 90% | growth at 1 µM (RXF 393): 55% | GI50 (HOP-62 [15]): 1.88 µM | LC50 (concentration killing 50% of cells) (HOP-62 [15]): > 100 µM | TGI (HOP-62 [15]): 5.17 µM | growth at 10 µM (CCRF-CEM [16]): 40% | growth at 10 µM [17]: 10%

COc1ccc(-c2nn3cc(-c4cccc(N)c4)nc3s2)cc1
growth at 10 µM (SF-295 [1]): 24% | growth at 10 µM (SN12C [2]): 36% | GI50 (SF-295 [3]): 2.88 µM | TGI (SF-295 [3]): 29.3 µM | CC50 (SF-295 [3]): > 100 µM | GI50 (LOX IMVI [4]): 3.38 µM | LC50 (lethal concentration, 50% net cell kill) (LOX IMVI [4]): > 100 µM | TGI (LOX IMVI [4]): 29.5 µM | GI50 (SK-MEL-2): 5.35 µM | TGI (SK-MEL-2): 31.9 µM | CC50 (SK-MEL-2): > 100 µM | GI50 (UO-31 [5]): 1.46 µM | LC50 (UO-31 [5]): 63.3 µM | TGI (UO-31 [5]): 10.2 µM | growth at 10 µM (BT-549): 24% | growth at 0.1 µM (HL-60): 95% | growth at 0.1 µM (U-251): 106% | growth at 0.1 µM (LOX IMVI [6]): 92% | growth at 100 µM (EKVX): -18% | growth at 100 µM (HOP-62 [7]): -54% | growth at 100 µM (NCI-H522): -76% | growth at 100 µM (HCT-116): -91% | growth at 100 µM (LOX IMVI [8]): -29% | growth at 100 µM (786-0 [9]): -93% | growth at 0.1 µM (OVCAR-8): 107% | growth at 0.1 µM (786-0 [10]): 105% | growth at 0.1 µM (UO-31 [11]): 81% | growth at 0.1 µM (T47D): 86% | growth at 0.1 µM (MDA-MB-468): 80% | growth at 0.01 µM (A498): 87% | growth at 0.01 µM (ACHN): 106% | growth at 0.01 µM (SN12C [12]): 91% | growth at 1 µM (CCRF-CEM [13]): 63% | growth at 1 µM (UACC-62): 71% | growth at 1 µM (OVCAR-5): 90% | growth at 1 µM (786-0 [14]): 104% | growth at 1 µM (RXF 393): 63% | GI50 (HOP-62 [15]): 3.12 µM | LC50 (concentration killing 50% of cells) (HOP-62 [15]): 87.6 µM | TGI (HOP-62 [15]): 16.6 µM | growth at 10 µM (CCRF-CEM [16]): 10% | growth at 10 µM [17]: 6%
